Assay type in all cases: in vivo, human
Data set [1] relates to healthy male subjects. The experiment in a line: NeuroCart test battery, overall pharmacodynamic effects. As to conditions: galantamine 16 mg oral; healthy elderly males. The method, boiled down: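 Double-blind study in healthy nonsmoking elderly men (cohorts 3–4, 12 on active drug). A single oral 16 mg dose was given at the same time as the other cohort treatments, with elderly double-placebo controls. Battery: N-back, Stroop, adaptive tracking, Bond–Lader VAS, pharmaco-EEG, eye movements, pupil size, body sway, face encoding/recognition and VVLT. Two baseline runs, then 1–6, 8 and 10 h post-dose. VVLT ran at 1 h 30 min only; face recognition predose and at 1 h 45 min. Analysis by mixed-model ANOVA with fixed factor treatment.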

For data set [2], the system named is healthy male subjects. The experiment in a line: Treatment emergent adverse events, single dose study. As to conditions: galantamine 16 mg oral.
The nature of data set [3]: Plasma pharmacokinetics after single intranasal dose of Gln-1062. To be noted: for half-life / AUC(0-inf) / Cmax: male, human, inhaled or intranasal.
For data set [4], the system named is healthy male subjects. The experiment in a line: VAS nausea, single dose. As to conditions: healthy elderly males.

As for `COc1ccc2c3c1O[C@H]1C[C@@H](O)C=C[C@@]31CCN(C)C2` [galantamine], in the data set on healthy male subjects [1], the “pharmacodynamic effects compared with placebo” value is “did not induce any measurable pharmacodynamic effects”. The “Cold sweat or hyperhidrosis, incidence” value in the data set on healthy male subjects [2] is reported as 33.3%. Also, the “Nausea, incidence” value in the data set on healthy male subjects [2] (healthy elderly males) worked out at 33.3%. For the same compound, in the data set on healthy male subjects [2] (healthy elderly subjects), the “Diarrhea, incidence” value stood at 8.3%. Moreover, the “Vomiting, incidence” value in the data set on healthy male subjects [2] (healthy elderly subjects) came to 41.7%. Further, the half-life in data set [3] was about 600 min; in data set [3] (5.5 mg), 591 min; in data set [3] (11 mg) it was 476 min; in data set [3] (22 mg), 523 min; in data set [3] (33 mg) it was 554 min; in data set [3] (44 mg) it was 666 min. For the same compound, the total exposure AUC(0-inf) in data set [3] (5.5 mg) was 268 ng·h/mL; in data set [3] (11 mg), 367 ng·h/mL; in data set [3] (22 mg), 799 ng·h/mL; in data set [3] (33 mg), 1190 ng·h/mL; in data set [3] (44 mg), 1530 ng·h/mL. Moreover, the Cmax in data set [3] (5.5 mg) stood at 17.6 ng/mL; in data set [3] (11 mg) it was 27.7 ng/mL; in data set [3] (22 mg) it was 46.5 ng/mL; in data set [3] (33 mg), 76.1 ng/mL; in data set [3] (44 mg), 74.7 ng/mL. In data set [3] (over the Gln-1062 intranasal dose levels), the “Tmax for galantamine after administration of Gln-1062” value is 2.3 to 4.7 h. For the same compound, in the data set with healthy male subjects [4], the “peak of nausea (VAS nausea), time after administration” value was 2 h.

Values taken from article PMC5644278 (Alzheimer's & Dementia : Translational Research & Clinical …, 2016).
